According to the RNAGym collection of RNA variant scans (doi:10.1126/science.aae0568):
Variants at the floor of the assay were thinned out.

B1: tRNA (parent)
chain: GUUCCGUUGGCGUAAUGGUAACGCGUCUCCCUCCUAAGGAGAAGACUGCGGGUUCGAGUCCCGUACGGAACG

Variants of: B1
Assay: yeast fitness relative to wild type (ratio to wild type); higher = fitter; tRNA-Arg(CCU), competitive growth, 37 C, YPD
How it was run: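 For this measurement, the tRNA-Arg(CCU) gene was varied by chemical synthesis at a 3% per-site mutation rate across 69 sites, and each variant was placed at the native genomic locus in Saccharomyces cerevisiae. The pooled strains went through a 24-hour competition in YPD at 37°C in six parallel replicates, with amplicons from start and end populations read by 100-nucleotide paired-end sequencing. Darwinian fitness relative to wild type followed from the change in each genotype's frequency. Genotypes needed ≥ 100 starting reads, and estimates < 0.5 were set to 0.5.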
GUUCCGUUGGCGUAAUGGUAACGCGUCUCCCUCCUAAGGAGAAGACUGAGGGAUCGAGCCACGUACGGAACG [C49A U53A U59C C61A] showed a yeast fitness of no more than 0.5.
Variant GUUCCGUUGGCGUAAUGGUAACGCGUCUCCCUCCUAAGGAGAAGACUCCGGGUUCGAGUCCCGUAUGGAACG [G48C C66U] has a yeast fitness of 0.932.
In the case of GUUCCGUUGGCGUAAUGGUAACGCGUCUCCCUCCUAAGGAGAAGACUCCGGCUUCGAGUCCCCUACGGAACG [G48C G52C G63C], the yeast fitness is reported as no more than 0.5.
Work on GUUCCGUUGGCGUAAUGGUAACGCGUCUCCCUCCUAAGGAGAAGACUCCGGCUUCGCAUCCCGUACGGAGCG [G48C G52C A57C G58A A70G] yielded a yeast fitness of no more than 0.5.
With GUUCCGUUGGCGUAAUGGUAACGCGUCUCCCUCCUAAGGAGAAGACUGAGGGUUCGAGUCCCGCACGGAACG [C49A U64C] the yeast fitness was 0.86.
With GUUCCGUUGGCGUAAUGGUAACGCGUCUCCCUCCUAAGGAGAAGACUCCGCGUUCGAGACCCGUACGGAACG [G48C G51C U59A] the yeast fitness was no more than 0.5.
Variant GUUCCGUUGGCGUAAUGGUAACGCGUCUCCCUCCUAAGGAGAAGACUCCGGGUUCGAGACCCGUACGGAACG [G48C U59A] has a yeast fitness of 0.785.
Variant GUUCCGUUGGCGUAAUGGUAACGCGUCUCCCUCCUAAGGAGAAGACUGGGGGUUCGAGUUCCGUACGGGACG [C49G C60U A69G] has a yeast fitness of no more than 0.5.
GUUCCGUUGGCGUAAUGGUAACGCGUCUCCCUCCUAAGGAGAAGACUGAGCGUUCGAGUCCCGUACGGAACG [C49A G51C] gave a yeast fitness of 0.589.
GUUCCGUUGGCGUAAUGGUAACGCGUCUCCCUCCUAAGGAGAAGACUCCGGGUUCGAGUCACGUUCGGAACG [G48C C61A A65U] showed a yeast fitness of 0.687.
Variant GUUCCGUUGGCGUAAUGGUAACGCGUCUCCCUCCUAAGGAGAAGACUCCGGGUUCCAGUCCCGUACGGAACG [G48C G56C] has a yeast fitness of 0.7.
Variant GUUCCGUUGGCGUAAUGGUAACGCGUCUCCCUCCUAAGGAGAAGACUGAGGGUUCGAGUCCUGUGCGGAACG [C49A C62U A65G] has a yeast fitness of no more than 0.5.
GUUCCGUUGGCGUAAUGGUAACGCGUCUCCCUCCUAAGGAGAAGACUGAGGGUUCCAGUCCCGUACAGAACG [C49A G56C G67A] showed a yeast fitness of no more than 0.5.
Variant GUUCCGUUGGCGUAAUGGUAACGCGUCUCCCUCCUAAGGAGAAGACUGAGGGUUCGAGUCCCGUACGGAUCG [C49A A70U] has a yeast fitness of 0.714.
With GUUCCGUUGGCGUAAUGGUAACGCGUCUCCCUCCUAAGGAGAAGACUGGGGGUUCGUGUCGCGUACGGAACG [C49G A57U C61G] the yeast fitness was 0.516.
GUUCCGUUGGCGUAAUGGUAACGCGUCUCCCUCCUAAGGAGAAGACUGGGGGUUCGAGUACCGUACGGAACG [C49G C60A] showed a yeast fitness of 0.696.
GUUCCGUUGGCGUAAUGGUAACGCGUCUCCCUCCUAAGGAGAAGACUGGGGGUUCGAGUGCCGUACGGAACG [C49G C60G] showed a yeast fitness of 0.64.
GUUCCGUUGGCGUAAUGGUAACGCGUCUCCCUCCUAAGGAGAAGACUCCGGGUUCGAGUCCCGCACGGAACG [G48C U64C] showed a yeast fitness of 1.08.
GUUCCGUUGGCGUAAUGGUAACGCGUCUCCCUCCUAAGGAGAAGACUCCGGGUUCGAGUCCCGAACGGAACG [G48C U64A] showed a yeast fitness of 0.946.
In the case of GUUCCGUUGGCGUAAUGGUAACGCGUCUCCCUCCUAAGGAGAAGACUCCGGGUCCGAGUCCCGUACGGAACG [G48C U54C], the yeast fitness is reported as 0.973.
With GUUCCGUUGGCGUAAUGGUAACGCGUCUCCCUCCUAAGGAGAAGACUCCGGGUACGAGUCCCGUACGGAACG [G48C U54A] the yeast fitness was 0.679.
Work on GUUCCGUUGGCGUAAUGGUAACGCGUCUCCCUCCUAAGGAGAAGACUGGGGGUUCGUGUCCCAUACAGAACG [C49G A57U G63A G67A] yielded a yeast fitness of no more than 0.5.
For GUUCCGUUGGCGUAAUGGUAACGCGUCUCCCUCCUAAGGAGAAGACUCCGGGUUCGAGUCCCAUACGGAACG [G48C G63A], the yeast fitness was 0.877.
Variant GUUCCGUUGGCGUAAUGGUAACGCGUCUCCCUCCUAAGGAGAAGACUGAGGGUUCGAGUCCCGUACAGAACG [C49A G67A] has a yeast fitness of 0.579.
GUUCCGUUGGCGUAAUGGUAACGCGUCUCCCUCCUAAGGAGAAGACUGAGGGUUCAAGUCCCGUACGGAACG [C49A G56A] gave a yeast fitness of 0.831.
Variant GUUCCGUUGGCGUAAUGGUAACGCGUCUCCCUCCUAAGGAGAAGACUGAGGGUUCGAGUCCGGUACGGAACG [C49A C62G] has a yeast fitness of 0.576.
In the case of GUUCCGUUGGCGUAAUGGUAACGCGUCUCCCUCCUAAGGAGAAGACUCCGCGUUCGUGUCCCGUACGCAACG [G48C G51C A57U G68C], the yeast fitness is reported as no more than 0.5.
GUUCCGUUGGCGUAAUGGUAACGCGUCUCCCUCCUAAGGAGAAGACUGGGGGUUCGAGUUCCGUCCGGAACG [C49G C60U A65C] showed a yeast fitness of no more than 0.5.
Work on GUUCCGUUGGCGUAAUGGUAACGCGUCUCCCUCCUAAGGAGAAGACUGGGGGUUCGAGUCCUGUACGGAACG [C49G C62U] yielded a yeast fitness of 0.79.
Variant GUUCCGUUGGCGUAAUGGUAACGCGUCUCCCUCCUAAGGAGAAGACUGAGGGUUCGAGUCUCGUGCGGAACG [C49A C61U A65G] has a yeast fitness of 0.568.
Work on GUUCCGUUGGCGUAAUGGUAACGCGUCUCCCUCCUAAGGAGAAGACUCCGGGUUCGAGUCCUGUACGGCACG [G48C C62U A69C] yielded a yeast fitness of 0.701.
Work on GUUCCGUUGGCGUAAUGGUAACGCGUCUCCCUCCUAAGGAGAAGACUGAUGGUUCGAGUCCCGUACGGAACG [C49A G50U] yielded a yeast fitness of 0.694.
Variant GUUCCGUUGGCGUAAUGGUAACGCGUCUCCCUCCUAAGGAGAAGACUGAAGGUUCGAGUCCCGUACGGAACG [C49A G50A] has a yeast fitness of 0.672.
In the case of GUUCCGUUGGCGUAAUGGUAACGCGUCUCCCUCCUAAGGAGAAGACUCCGGGUUUGAGUCCCGUACGGAACG [G48C C55U], the yeast fitness is reported as 0.668.
GUUCCGUUGGCGUAAUGGUAACGCGUCUCCCUCCUAAGGAGAAGACUCCGCGAUCGAGUCCCGUAAGGAACG [G48C G51C U53A C66A] gave a yeast fitness of no more than 0.5.
In the case of GUUCCGUUGGCGUAAUGGUAACGCGUCUCCCUCCUAAGGAGAAGACUGAGGGUACGAGUCCCGUACGGAACG [C49A U54A], the yeast fitness is reported as 0.538.
GUUCCGUUGGCGUAAUGGUAACGCGUCUCCCUCCUAAGGAGAAGACUGAGGGUCCGAGUCCCGUACGGAACG [C49A U54C] gave a yeast fitness of 0.674.
In the case of GUUCCGUUGGCGUAAUGGUAACGCGUCUCCCUCCUAAGGAGAAGACUGAGGGUGCGAGUCCCGUACGGAACG [C49A U54G], the yeast fitness is reported as 0.584.
